# Results from ChEMBL document CHEMBL4364256, “Design, synthesis and biological evaluation of antimicrobial diarylimine and -amine compounds targeting the interaction between the bacterial NusB and NusE proteins” (Eur J Med Chem, 2019).
# The source made the active and inactive calls.
# Assays:
# [1] = Therapeutic index, ratio of CC50 for human A549 cells to 1/2 times MIC for Staphylococcus aureus ATCC 25923; format: toxicity; conditions: read-out: TI
# [2] = test system: Streptococcus pneumoniae; test: Antimicrobial activity against Streptococcus pneumoniae ATCC 49619 incubated for 20 hrs by microdilution method; format: functional
# Method in brief: (§1)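 Broth microdilution MIC testing done following CLSI guidelines.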
# [3] = test system: Staphylococcus aureus; test: microbe, parasite or virus in culture; conditions: ATCC 25923, 20 h
# [4] = test system: Staphylococcus aureus; test: Antimicrobial activity against Staphylococcus aureus HA W231 ST45 incubated for 20 hrs by microdilution method; format: functional
# Method in brief: (§2)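 MIC determined by microdilution following Clinical & Laboratory Standards Institute (CLSI) guidelines, read in µg/mL, against a panel of hospital- and community-acquired MRSA strains.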
# [5] = test system: Staphylococcus aureus; test: Antimicrobial activity against Staphylococcus aureus ATCC BAA43 incubated for 20 hrs by microdilution method; format: functional; method in brief: as §2
# [6] = test system: Staphylococcus aureus; test: microbe, parasite or virus in culture; conditions: ATCC 29213, 20 h
# [7] = test system: Staphylococcus aureus; test: Antimicrobial activity against Staphylococcus aureus ATCC BAA44 incubated for 20 hrs by microdilution method; format: functional; method in brief: as §2
# [8] = test system: Pseudomonas aeruginosa; test: Antimicrobial activity against Pseudomonas aeruginosa ATCC 27853 incubated for 20 hrs by microdilution method; format: functional; method in brief: as §1
# [9] = Cytotoxicity against human A549 cells assessed as reduction in cell viability after 48 to 72 hrs by MTT assay; format: cell-based
# [10] = test system: Staphylococcus aureus; test: Antimicrobial activity against CA-methicillin-resistant Staphylococcus aureus W46 ST59 incubated for 20 hrs by microdilution method; conditions: W46 ST59, 20 h
# [11] = test system: Staphylococcus aureus; test: Antimicrobial activity against CA-methicillin-resistant Staphylococcus aureus W45 ST59 incubated for 20 hrs by microdilution method; conditions: W45 ST59, 20 h
# [12] = test system: Staphylococcus aureus; test: Antimicrobial activity against CA-methicillin-resistant Staphylococcus aureus W47 ST30 incubated for 20 hrs by microdilution method; format: functional; method in brief: as §2
# [13] = Therapeutic index, ratio of CC50 for human HaCaT cells to 1/2 times MIC for Staphylococcus aureus ATCC 25923; format: toxicity; conditions: read-out: TI
# [14] = test system: Acinetobacter baumannii; test: Antimicrobial activity against Acinetobacter baumannii ATCC 19606 incubated for 20 hrs by microdilution method; format: functional; method in brief: as §1
# [15] = test system: Staphylococcus aureus; test: Antimicrobial activity against Staphylococcus aureus USA300/ST8 incubated for 20 hrs by microdilution method; conditions: USA300 ST8, 20 h
# [16] = test system: Staphylococcus epidermidis; test: Antimicrobial activity against Staphylococcus epidermidis ATCC 12228 incubated for 20 hrs by microdilution method; format: functional; method in brief: as §1
# [17] = test system: Streptococcus pyogenes; test: Antimicrobial activity against Streptococcus pyogenes ATCC 19615 incubated for 20 hrs by microdilution method; format: functional; method in brief: as §1
# [18] = test system: Staphylococcus aureus; test: Antimicrobial activity against CA-methicillin-resistant Staphylococcus aureus W4 ST338 incubated for 20 hrs by microdilution method; format: functional; method in brief: as §2
# [19] = test system: Staphylococcus aureus; test: Antimicrobial activity against Staphylococcus aureus ST239 incubated for 20 hrs by microdilution method; format: functional; method in brief: as §2
# [20] = test system: Streptococcus agalactiae; test: Antimicrobial activity against Streptococcus agalactiae ATCC 12386 incubated for 20 hrs by microdilution method; format: functional; method in brief: as §1
# [21] = test system: Enterococcus faecium; test: Antimicrobial activity against Enterococcus faecium ATCC 19433 incubated for 20 hrs by microdilution method; format: functional; method in brief: as §1
# [22] = Cytotoxicity against human HaCaT cells assessed as reduction in cell viability after 48 to 72 hrs by MTT assay; format: cell-based
# [23] = test system: Staphylococcus aureus; test: Antimicrobial activity against CA-methicillin-resistant Staphylococcus aureus W48 ST217 incubated for 20 hrs by microdilution method; conditions: W48 ST217, 20 h
# [24] = (§3) Antimicrobial activity against Staphylococcus saprophyticus ATCC 15305 incubated for 20 hrs by microdilution method; format: functional, Staphylococcus saprophyticus subsp. saprophyticus; conditions: ATCC 15305, 20 h; method in brief: as §1
# [25] = test system: Staphylococcus aureus; test: Antimicrobial activity against Staphylococcus aureus ST22 11B086169 incubated for 20 hrs by microdilution method; format: functional; method in brief: as §2
# [26] = test system: Bacillus subtilis; test: Inhibition of N-terminal LgBiT-fused Bacillus subtilis NusB expressed in Escherichia coli BL21(DE3)pLysS interaction with C- terminal SmBiT-fused Bacillus subtilis NusE expressed in Escherichia coli BL21(DE3)pLysS at 100 uM preincubated for 10 mins followed by NusE addition and measured after 10 mins by nano-glo luciferase assay relative to control
# Method in brief: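 NusB and NusE were mixed 1:1 at 1 µM in PBS, with compound at 100 µM. The read-out was percent inhibition of the NusB-NusE interaction.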
# [27] = microbe, parasite or virus in culture; conditions: Enterobacter cloacae, ATCC 13047, 20 h
# [28] = test system: Staphylococcus aureus; test: Antimicrobial activity against Staphylococcus aureus HA W235 ST5 incubated for 20 hrs by microdilution method; format: functional; method in brief: as §2
# [29] = test system: Enterococcus casseliflavus; test: Antimicrobial activity against Enterococcus casseliflavus ATCC 25788 incubated for 20 hrs by microdilution method; format: functional; method in brief: as §1
# [30] = test system: Staphylococcus saprophyticus subsp. saprophyticus; test: as §3; format: functional; method in brief: as §1
# [31] = test system: Bacteria; test: Binding affinity to bacterial NusB assessed as change in chiral structure at 2 ug/ml by circular dichroism spectroscopic analysis
# Method in brief: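 Circular dichroism spectra were recorded on NusB at 2.0 µg/mL in neutral phosphate buffer, alone and after mixing with compound at a 1:1 ratio. Binding was read as a change in the spectrum.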
# [32] = test system: Erythrocyte; test: Hemolytic activity against human erythrocytes at 0.1 to 10 ug/ml incubated for 45 mins; format: ADME, cell-based; conditions: 0.75 h
# Method in brief: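 Hemolysis was tested on human blood cells with compound at 0.1, 1 and 10 µg/mL, judged against a nonhemolytic cut-off value.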
# [33] = Apparent permeability across apical to basolateral side in human Caco2 cells by LC-MS/MS analysis; format: ADME, cell-based; conditions: Caco-2
# [34] = ATCC 19606 = CIP 70.34 = JCM 6841, 20 h
Compound,"MIC ([2]; ATCC 49619, 20 h) [µg/mL]",MIC [3] [µg/mL],"MIC ([4]; HA W231 ST45, 20 h) [µg/mL]","MIC ([5]; ATCC BAA43, 20 h) [µg/mL]",MIC [6] [µg/mL],"MIC ([7]; ATCC BAA44, 20 h) [µg/mL]","MIC ([8]; ATCC 27853, 20 h) [µg/mL]",MIC [10] [µg/mL],MIC [11] [µg/mL],"MIC ([12]; W47 ST30, 20 h) [µg/mL]","MIC [14, 34] [µg/mL]",MIC [15] [µg/mL],"MIC ([16]; ATCC 12228, 20 h) [µg/mL]","MIC ([17]; ATCC 19615, 20 h) [µg/mL]","MIC ([18]; W4 ST338, 20 h) [µg/mL]","MIC ([19]; CN79, 20 h) [µg/mL]","MIC ([20]; ATCC 12386, 20 h) [µg/mL]","MIC ([21]; ATCC 19433, 20 h) [µg/mL]",MIC [23] [µg/mL],MIC [24] [µg/mL],also measured
C#Cc1cccc(NCc2cc([N+](=O)[O-])cc(Br)c2O)c1,32,2,2,2,2,16,> 256,4,2,2,256,4,4,32,2,4,32,64,2,16,"selectivity ratio [1]: 27; CC50 [9]: 79.1 µM; selectivity ratio [13]: 25; CC50 [22]: 72.2 µM; MIC ([25]; ST22 11B086169, 20 h): 4 µg/mL; inhibition [26]: 99.6%; MIC [27]: > 256 µg/mL; MIC ([28]; HA W235 ST5, 20 h): 2 µg/mL; MIC ([29]; ATCC 25788, 20 h): 64 µg/mL"
GENTAMICIN,–,–,–,–,–,–,–,–,–,–,–,–,–,–,–,–,–,–,–,–,MIC [2]: 32 µg/mL; MIC [4]: 16 µg/mL; MIC [5]: > 256 µg/mL; MIC [7]: > 256 µg/mL; MIC [8]: 2 µg/mL; MIC [12]: 0.25 µg/mL; MIC ([14]; ATCC 19606 = CIP 70.34 = JCM 6841): 32 µg/mL; MIC [16]: 0.125 µg/mL; MIC [17]: 8 µg/mL; MIC [18]: 0.25 µg/mL; MIC ([19]; CN79): > 256 µg/mL; MIC [20]: 32 µg/mL; MIC [21]: 16 µg/mL; MIC [30]: 0.0625 µg/mL; MIC [25]: 0.25 µg/mL; MIC [28]: > 256 µg/mL; MIC [29]: 4 µg/mL
CC(C)(C)c1ccccc1NCc1cc([N+](=O)[O-])ccc1O,2 to 8,1,2,2,4,2,> 256,2,2,2,> 256,2,1,8,2,2,8,8,2,2,"selectivity ratio [1]: 8; CC50 [9]: 13.4 µM; selectivity ratio [13]: 9; CC50 [22]: 15.1 µM; MIC ([25]; ST22 11B086169, 20 h): 2 µg/mL; inhibition [26]: 72.2%; MIC [27]: > 256 µg/mL; Activity [31]: Active; MIC ([28]; HA W235 ST5, 20 h): 2 µg/mL; MIC ([29]; ATCC 25788, 20 h): 16 µg/mL"
O=[N+]([O-])c1ccc(O)c(CNc2cccc(Cl)c2)c1,8,4,8,4,4,8,> 256,8,8,8,128,8,8,16,8,16,32,32,8,16,"Activity [32]: Non-Toxic; Papp A→B [33]: 14.9 ×10⁻⁶ cm/s; MIC ([25]; ST22 11B086169, 20 h): 4 µg/mL; inhibition [26]: 34.9%; MIC [27]: 256 µg/mL; MIC ([28]; HA W235 ST5, 20 h): 8 µg/mL; MIC ([29]; ATCC 25788, 20 h): 32 µg/mL"
